Reference: ChEMBL document CHEMBL4825680, “Structure-based discovery of potent and selective small-molecule inhibitors targeting signal transducer and activator of transcription 3 (STAT3)” (Eur J Med Chem, 2021)
Active and inactive are the calls of the source. The rule behind the calls is not given here.

What was measured:
[1] = Induction of apoptosis in human MDA231-LM2-4175 cells assessed as viable cells at 3 uM after 48 hrs by Annexin-V-FITC/propidium iodide staining based flow cytometric analysis (reference value: 94.4%); type: functional; conditions: read-out: Activity
[2] = target: T1, Signal transducer and activator of transcription 3 (Homo sapiens, UniProt P40763); experiment: Inhibition of STAT3 dependent transcriptional activity (unknown origin) expressed in HEK293T cells at 1 to 3 uM after 24 hrs by Dual-luciferase reporter gene assay; type: cell-based; conditions: dose 1-3 µM
In short: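 HEK-293T cells (2.5×10^4/well) co-transfected with pGL3-STAT3 (seven STAT3 binding-site copies; 50 ng), STAT3C (50 ng) and TK-Renilla (40 ng). After 24 h, treated with vehicle or compound for 24 h. Dual firefly/Renilla luciferase read on a luminometer.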

[3] = target: T1, Signal transducer and activator of transcription 3; experiment: Inhibition of STAT3 phosphorylation at Ser727 residue in human MDA-MB-468 cells at 3 uM after 3 hrs by Western blotting analysis; type: cell-based
MDA-MB-468 [4] = experiment: Induction of apoptosis in human MDA-MB-468 cells assessed as viable cells at 1 uM after 48 hrs by Annexin-V-FITC/propidium iodide staining based flow cytometric analysis (reference value: 95.5%); type: functional; conditions: read-out: Activity
[5] = target: T1, Signal transducer and activator of transcription 3; experiment: Inhibition of STAT3 in human MDA-MB-468 cells assessed as downregulation of c-Myc expression at 0.3 to 3 uM after 24 hrs by western blot analysis; type: cell-based; conditions: dose 0.3-3 µM
In short: (§1)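 TNBC cells given vehicle (0.1% DMSO) or graded compound levels for 24 h, lysed in RIPA with PMSF and phosphatase inhibitors. BCA-quantified lysate (20–50 µg) run on SDS-PAGE, transferred to PVDF, blocked in 5% BSA. Probed overnight at 4 °C for Bcl-xL, Mcl-1 and c-Myc, with β-actin. HRP secondary, ECL detection. Three independent experiments.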

MDA231-LM2-4175 [6] = experiment: Antitumor activity against human MDA231-LM2-4175 cells xenografted in mouse assessed as reduction in Bcl-xL expression at 5 to 15 mg/kg, iv administered once daily for 20 days by Western blotting analysis; type: functional, organism-based; conditions: dose 5-15 mg/kg, time 20.0 day
[7] = Toxicity in NOD/SCID mouse xenografted with patient-derived breast cancer cells assessed as lethargy at 5 to 15 mg/kg, iv administered once daily for 20 days; type: organism-based; conditions: in vivo, 480 h, dose 5-15 mg/kg, time 20 day
MDA-MB-468 [8] = experiment: Induction of apoptosis in human MDA-MB-468 cells assessed as necrotic cells at 1 uM after 48 hrs by Annexin-V-FITC/propidium iodide staining based flow cytometric analysis (reference value: 0.240%); type: functional
[9] = Induction of apoptosis in human MDA231-LM2-4175 cells assessed as early apoptotic cells at 1 uM after 48 hrs by Annexin-V-FITC/propidium iodide staining based flow cytometric analysis (reference value: 2.49%); type: functional
MDA-MB-231 [10] = experiment: Effect on total STAT1 level in human MDA-MB-231 cells at 0.3 to 3 uM after 3 hrs by Western blotting analysis; type: functional, cell-based; conditions: dose 0.3-3 µM
In short: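 Breast cancer cells were treated with vehicle (0.1% DMSO) or compound, then lysed in RIPA with PMSF and phosphatase inhibitors. 20–50 μg protein was run on 8 or 12% SDS-PAGE, blotted to PVDF, blocked in 5% BSA, probed with primary antibodies overnight at 4 °C, then HRP secondaries, with ECL detection.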

[11] = target: T1, Signal transducer and activator of transcription 3; experiment: Inhibition of STAT3 in human HCC70 cells assessed as downregulation of Bcl-xL expression at 0.3 to 3 uM after 24 hrs by western blot analysis; type: cell-based; conditions: dose 0.3-3 µM; in short: as §1
MDA231-LM2-4175 [12] = experiment: Antitumor activity against human MDA231-LM2-4175 cells xenografted in mouse assessed as reduction in Ki67 expression at 5 to 15 mg/kg, iv administered once daily for 20 days by immunohistochemical analysis; type: functional, organism-based; conditions: dose 5-15 mg/kg, time 20.0 day
MDA-MB-231 [13] = experiment: Induction of apoptosis in human MDA-MB-231 cells assessed as late apoptotic cells at 3 uM after 48 hrs by Annexin-V-FITC/propidium iodide staining based flow cytometric analysis (Rvb =3.05%); type: functional
MDA-MB-468 [14] = experiment: Inhibition of cell migration in human MDA-MB-468 cells incubated for 12 to 96 hrs by wound healing assay; type: functional, cell-based; conditions: dose 0.3-3 µM, time 12-96 hrs
In short: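 Cells grown to 100% confluence, then scratched with a pipette tip. Treated with 0–3 μM until vehicle-treated cells had migrated into the scratch. Images taken by microscope after about 12–96 h. Triplicate experiments.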

[15] = target: T1, Signal transducer and activator of transcription 3; experiment: Inhibition of Flag-tagged STAT3 dimerization (unknown origin) expressed in HEK293T cells preincubated for 3 hrs followed by IL-3 stimulation by immunoprecipitation analysis; type: cell-based; conditions: dose 1-3 µM
HCC70 = experiment: Inhibition of cell invasion in human HCC70 cells incubated for 12 hrs by crystal violet staining based transwell assay; type: functional; conditions: dose 1-3 µM
In short: (§2)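 Cells seeded at 1.5×10^4–3×10^4 per well in the upper chamber of 8.0 µm pore Transwell inserts and treated with graded compound for 12 h. Non-invading cells removed with cotton. Invaded cells fixed in 4% paraformaldehyde, stained with crystal violet, photographed and counted. Triplicate.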

MDA-MB-468 [16] = experiment: Induction of apoptosis in human MDA-MB-468 cells assessed as early apoptotic cells at 3 uM after 48 hrs by Annexin-V-FITC/propidium iodide staining based flow cytometric analysis (reference value: 2.66%); type: functional
MDA231-LM2-4175 [17] = experiment: Inhibition of cell invasion in human MDA231-LM2-4175 cells incubated for 12 hrs by crystal violet staining based transwell assay; type: functional; conditions: dose 1-3 µM; in short: as §2
[18] = Toxicity in mouse xenografted with human MDA-MB-231-4175 cells assessed as body weight loss at 5 to 15 mg/kg, […] once daily for 20 days; type: organism-based; conditions: in vivo, iv, dose 5-15 mg/kg, time 20 day
In short: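 Female NOD-SCID mice aged 4–5 weeks, given 2×10^6–3×10^6 MDA-MB-231-4175 cells subcutaneously in the flank. At about 100 mm³ tumour volume, randomised n=6/group to vehicle (PBS with 15% Cremophor EL) or 5 or 15 mg/kg intraperitoneally daily for 20 days. Body weight tracked during treatment.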

[19] = Toxicity in NOD/SCID mouse xenografted with patient-derived breast cancer cells assessed as change in body weight at 5 to 15 mg/kg, ip administered once daily for 20 days; conditions: in vivo, 480 h
[20] = Toxicity in NOD/SCID mouse xenografted with patient-derived breast cancer cells assessed as morphological change in liver at 5 to 15 mg/kg, […] once daily for 20 days by HE staining based assay; type: organism-based; conditions: in vivo, iv, dose 5-15 mg/kg, time 20 day
In short: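 Female NOD-SCID mice implanted subcutaneously in the flank with about 2 mm³ TNBC PDX fragments. At about 100 mm³ tumour volume, randomised n=6/group: vehicle (PBS with 15% Cremophor EL), 5 or 15 mg/kg intraperitoneally daily. Killed at day 20; heart, liver, spleen, lung and kidney collected for morphological examination.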

T1 sequence (P40763 whole entry): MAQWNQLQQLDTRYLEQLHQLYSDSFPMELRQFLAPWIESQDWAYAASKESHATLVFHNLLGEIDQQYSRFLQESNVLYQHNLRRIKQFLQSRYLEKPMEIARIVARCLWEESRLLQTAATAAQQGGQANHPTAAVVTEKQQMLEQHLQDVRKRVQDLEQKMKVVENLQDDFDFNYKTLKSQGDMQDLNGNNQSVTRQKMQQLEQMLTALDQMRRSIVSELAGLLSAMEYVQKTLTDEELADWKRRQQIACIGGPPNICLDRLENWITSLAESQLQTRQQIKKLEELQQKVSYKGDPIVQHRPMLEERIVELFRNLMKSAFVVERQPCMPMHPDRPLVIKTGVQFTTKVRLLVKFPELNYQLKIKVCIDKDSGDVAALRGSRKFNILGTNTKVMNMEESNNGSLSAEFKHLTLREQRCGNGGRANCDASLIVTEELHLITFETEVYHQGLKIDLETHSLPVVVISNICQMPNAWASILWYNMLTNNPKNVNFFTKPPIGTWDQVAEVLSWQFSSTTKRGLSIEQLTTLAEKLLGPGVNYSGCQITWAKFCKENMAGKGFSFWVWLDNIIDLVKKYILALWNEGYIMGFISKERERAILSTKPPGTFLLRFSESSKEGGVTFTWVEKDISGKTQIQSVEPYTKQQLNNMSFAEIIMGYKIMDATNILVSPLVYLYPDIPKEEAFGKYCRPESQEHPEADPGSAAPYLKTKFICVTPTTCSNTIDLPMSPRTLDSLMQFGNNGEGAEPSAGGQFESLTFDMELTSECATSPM

## O=C(Cc1c(-c2ccccc2)nc2ccccn12)Nc1ccc2c(c1)S(=O)(=O)C=C2
[1]
  viability at 3 µM: 83.4%
[2]
  inhibition: Active
[3]
  inhibition: inactive
MDA-MB-468 [4]
  viability at 1 µM: 57.9%
[5]
  inhibition: Active
MDA231-LM2-4175 [6]
  Activity: Active
[7]
  Activity: Non-Toxic
MDA-MB-468 [8]
  Activity: 1.54%
[9]
  Activity: 6.17%
MDA-MB-231 [10]
  Activity: inactive
[11]
  inhibition: Active
MDA231-LM2-4175 [12]
  Activity: inactive
MDA-MB-231 [13]
  Activity: 11.5%
MDA-MB-468 [14]
  inhibition: Dose-Dependent Effect
[15]
  inhibition: Dose-Dependent Effect
HCC70
  inhibition: Dose-Dependent Effect
MDA-MB-468 [16]
  Activity: 32.3%
MDA231-LM2-4175 [17]
  inhibition: Dose-Dependent Effect
[18]
  Activity: Non-Toxic
[19]
  Activity: Non-Toxic
[20]
  Activity: Non-Toxic
